Published values pooled from the literature.
Protocols differ between the studies behind these lines.
Target: Vascular endothelial growth factor receptor 3 (FLT4, Homo sapiens, UniProt P35916)

| SMILES | effect on | mode | technique | tested at | quantity | result |
| --- | --- | --- | --- | --- | --- | --- |
| O=C1C=C(Nc2ccc(OCc3cn(Cc4ccc(Br)cc4)nn3)cc2)C(=O)c2ccccc21 | enzyme activity | inhibitor | radiometric | 10 µM | inhibition | 26% |
| CC#CC(=O)N1CCC[C@H]1c1nc(-c2ccc(C(=O)Nc3ccccn3)cc2)c2c(N)nccn12 | enzyme activity | inhibitor | – | 1 µM | inhibition | 0% |
| COc1ccc2oc(-c3ccc4nc(N)oc4c3)c/c(=N\c3ccccc3NC(=O)CCN)c2c1 | binding | – | – | 1 µM | remaining binding | 105% |
| C1=C/COCc2cc(ccc2OCCN2CCCC2)Nc2nccc(n2)-c2cccc(c2)COC/1 | binding | – | – | 0.1 µM | remaining binding | 69% |
| COc1ccc2[nH]c3c4[nH]c5ccc(OC)cc5c4c4c(c3c2c1)C(=O)NC4=O | binding | – | competition with immobilised ligand | 1 µM | remaining binding | 71% |
| C=CC(=O)N1CCC([C@@H]2CCNc3c(C(N)=O)c(-c4ccc(Oc5ccccc5)cc4)nn32)CC1 | cell-free assay | – | – | 1 µM | inhibition | 12% |
| CN1CCN(C(=O)c2ccc(NC(=O)Nc3ccc(N(C)c4ccnc(Nc5ccc(CS(C)(=O)=O)cc5)n4)cc3)cc2)CC1 | binding | – | competition with immobilised ligand | 1 µM | remaining binding | 2% |
| CCCCC(=O)Nc1ccc(-c2ccc3ncn(CCC)c(=O)c3c2)cn1 | binding | – | competition with immobilised ligand | 0.5 µM | remaining binding | 100% |
